Each structure is given as a SMILES string.

The nature of this assay: Inhibition of ACE. In a few lines:
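Enzyme source: rabbit lung acetone powder, extracted by soaking in 100 mM borate buffer, then ultracentrifuged. Extract preincubated 5 min with a range of inhibitor concentrations. Reaction started with a 1 mM solution of chromogenic substrate FAPGG. Initial hydrolysis rate followed continuously as absorbance change at 340 nm over time. IC50 from triplicate measurements fitted to a sigmoidal dose-response curve. Captopril run in parallel as benchmark.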
One may read the IC50 as the concentration needed to halve the response being measured. With `CC[C@@H](C)[C@H](NC(C)=O)C(=O)N[C@@H](Cc1ccc(O)cc1)C(=O)N[C@H](Cc1ccc(O)cc1)P(=O)(O)O`, the IC50 is 0.139 µM.
Turning to `CCOP(=O)(OCC)[C@H](Cc1ccc(O)cc1)NC(=O)[C@H](Cc1ccc(O)cc1)NC(=O)[C@@H](NC(C)=O)[C@H](C)CC`, half-maximal inhibition (IC50) was put at 383 µM.
As for `CC[C@@H](C)[C@H](N)C(=O)N[C@@H](Cc1ccc(O)cc1)C(=O)N[C@H](Cc1ccc(O)cc1)C(=O)O`, the IC50 is over 1000 µM.
On to `CC[C@@H](C)[C@H](N)C(=O)N[C@@H](Cc1ccc(O)cc1)C(=O)N[C@@H](Cc1ccc(O)cc1)P(=O)(O)O`, for which half-maximal inhibition (IC50) was put at 0.234 µM.
The molecule `C[C@H](CS)C(=O)N1CCC[C@H]1C(=O)O` [CAPTOPRIL] returned a 50% inhibitory concentration (IC50) of 0.0077 µM.
The molecule `CC[C@@H](C)[C@H](NC(C)=O)C(=O)N[C@@H](Cc1ccc(O)cc1)C(=O)N[C@@H](Cc1ccc(O)cc1)C(=O)O` registered a half-maximal inhibitory concentration (IC50) of 21 µM. This IC50 is about 2700-fold higher than that of the molecule before.
The molecule `CC[C@@H](C)[C@H](NC(C)=O)C(=O)N[C@@H](Cc1ccc(O)cc1)C(=O)N[C@H](Cc1ccc(O)cc1)C(=O)O` displayed a half-maximal inhibitory concentration (IC50) of 2000 µM.
To `CC[C@@H](C)[C@H](NC(C)=O)C(=O)N[C@@H](Cc1ccc(O)cc1)C(=O)N[C@@H](Cc1ccc(O)cc1)P(=O)(O)O` belongs 0.0144 µM.
Take `CC[C@@H](C)[C@H](N)C(=O)N[C@@H](Cc1ccc(O)cc1)C(=O)N[C@H](Cc1ccc(O)cc1)P(=O)(O)O`: the IC50 is 54.6 µM.
The molecule `CC[C@@H](C)[C@H](N)C(=O)N[C@@H](Cc1ccc(O)cc1)C(=O)N[C@@H](Cc1ccc(O)cc1)C(=O)O` had an IC50 of 236 µM. Against the preceding molecule, the IC50 is about 4.3-fold higher.

These data come from ChEMBL document CHEMBL1142429, “Identification of ACE pharmacophore in the phosphonopeptide metabolite K-26” (Bioorg Med Chem Lett, 2008).
